Results from ChEMBL document CHEMBL3286388, “Discovery of potent anticancer agent HJC0416, an orally bioavailable small molecule inhibitor of signal transducer and activator of transcription 3 (STAT3)” (Eur J Med Chem, 2014).
Calls of active or inactive are those of the source. The rule behind the calls is not given here.

Experiments:
[1] = tested on: ASPC1; experiment: Antiproliferative activity against human AsPC1 cells assessed as inhibition of cell proliferation after 72 hrs by MTS assay; format: functional, cell-based; settings: ASPC1, 72 h
Outline: (§1)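 Cells seeded at 2 × 10^3 per well, exposed to DMSO or 0.01–100 µM (0.01, 0.1, 1, 5, 10, 100) for 72 h. MTS added, OD 550 nm read after 1 h at 37 °C. Quadruplicate wells for each concentration; IC50 reported.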

[2] = tested on: MDA-MB-231; experiment: Antiproliferative activity against ER-negative and triple-negative human MDA-MB-231 cells assessed as inhibition of cell proliferation after 72 hrs by MTS assay; format: functional, cell-based; settings: MDA-MB-231, 72 h; outline: as §1
[3] = tested on: MCF7; experiment: Antiproliferative activity against ER-positive human MCF7 cells assessed as inhibition of cell proliferation after 72 hrs by MTS assay; format: functional, cell-based; settings: MCF7, 72 h; outline: as §1
[4] = Antiproliferative activity against human PANC1 cells assessed as inhibition of cell proliferation after 72 hrs by MTS assay; format: functional, cell-based; settings: PANC-1, 72 h; outline: as §1
[5] = tested on: MDA-MB-231; experiment: Downregulation of cyclin D1 protein expression in human MDA-MB-231 cells at 1 to 10 uM after 12 hrs by western blot analysis; format: functional, cell-based
Outline: (§2)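 MDA-MB-231 cells treated for 12 h. Lysates (40 µg protein, BCA) run on 10% SDS-PAGE and transferred to nitrocellulose. Blocked in 5% milk/1% Tween 20 in TBS, probed for pSTAT3 Y705, STAT3, active caspase-3, cyclin D1 and β-actin, ECL detection.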

[6] = tested on: MDA-MB-231; experiment: Decrease in STAT3 protein expression in human MDA-MB-231 cells at 1 to 10 uM after 12 hrs by western blot analysis; format: functional, cell-based; outline: as §2
[7] = tested on: MDA-MB-231; experiment: Induction of apoptosis in human MDA-MB-231 cells assessed as cleaved caspase-3 level at 1 to 10 uM after 12 hrs by western blot analysis; format: functional, cell-based; outline: as §2
[8] = tested on: MDA-MB-231; experiment: Inhibition of STAT3 promoter activity in human MDA-MB-231 cells at 5 uM after 24 hrs by dual luciferase reporter assay; format: functional; settings: MDA-MB-231, 24 h
Outline: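 MDA-MB-231 cells pretreated at 5 µM for 24 h, replated in RPMI-1640 with 10% FBS, and transfected 4 h later with pSTAT3-Luc plus renilla control (95:5, 0.5 µg DNA per well). Treated again for 24 h starting 5 h after transfection. RLU = firefly/renilla luciferase relative to DMSO control. Triplicate wells, at least 3 independent experiments.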

[9] = tested on: MDA-MB-231; experiment: Antitumor activity against triple-negative human MDA-MB-231 cells xenografted in nude mouse assessed as decrease in tumor volume at 100 mg/kg, po administered via gavage for five days per week; format: functional; settings: MDA-MB-231, 120 h
Outline: (§3)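 Female nude mice, 6 weeks old, received 2.5 × 10^6 MDA-MB-231 cells in PBS into the 3rd mammary fat pad and were randomized (5–10 per group). Dosing began at 150 mm³ tumors for ip daily 10 mg/kg, or 110 mm³ for oral gavage 100 mg/kg five days per week. Vehicle was 50% DMSO/50% PEG. Body weight and tumor volume (0.5·L·W²) measured daily.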

[10] = target: Signal transducer and activator of transcription 3 (Homo sapiens) (UniProt P40763); experiment: Inhibition of STAT3 phosphorylation at Tyr705 in human MDA-MB-231 cells at 1 to 10 uM after 12 hrs by western blot analysis; format: cell-based; outline: as §2
[11] = tested on: Mus musculus; experiment: Toxicity in nude mouse xenografted with triple-negative human MDA-MB-231 cells assessed as body weight loss at 100 mg/kg, po administered via gavage for five days per week; format: organism-based; design: dose 100 mg/kg, route oral; settings: in vivo; outline: as §3
[12] = tested on: MDA-MB-231; experiment: Anticancer activity against human MDA-MB-231 cells assessed as cell growth inhibition, apoptosis and cellular morphological changes at 1 to 10 uM after 48 hrs by light microscopy; format: functional, cell-based
Outline: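 Exponentially growing MDA-MB-231 cells incubated with compound for 48 h; growth, apoptosis and morphology judged under light microscopy.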

[13] = tested on: MDA-MB-231; experiment: Antitumor activity against triple-negative human MDA-MB-231 cells xenografted in nude mouse assessed as decrease in tumor volume at 10 mg/kg, ip administered daily; format: functional; settings: MDA-MB-231, ip, route intraperitoneal; outline: as §3

Sequence of Signal transducer and activator of transcription 3 (Homo sapiens) (P40763 whole entry): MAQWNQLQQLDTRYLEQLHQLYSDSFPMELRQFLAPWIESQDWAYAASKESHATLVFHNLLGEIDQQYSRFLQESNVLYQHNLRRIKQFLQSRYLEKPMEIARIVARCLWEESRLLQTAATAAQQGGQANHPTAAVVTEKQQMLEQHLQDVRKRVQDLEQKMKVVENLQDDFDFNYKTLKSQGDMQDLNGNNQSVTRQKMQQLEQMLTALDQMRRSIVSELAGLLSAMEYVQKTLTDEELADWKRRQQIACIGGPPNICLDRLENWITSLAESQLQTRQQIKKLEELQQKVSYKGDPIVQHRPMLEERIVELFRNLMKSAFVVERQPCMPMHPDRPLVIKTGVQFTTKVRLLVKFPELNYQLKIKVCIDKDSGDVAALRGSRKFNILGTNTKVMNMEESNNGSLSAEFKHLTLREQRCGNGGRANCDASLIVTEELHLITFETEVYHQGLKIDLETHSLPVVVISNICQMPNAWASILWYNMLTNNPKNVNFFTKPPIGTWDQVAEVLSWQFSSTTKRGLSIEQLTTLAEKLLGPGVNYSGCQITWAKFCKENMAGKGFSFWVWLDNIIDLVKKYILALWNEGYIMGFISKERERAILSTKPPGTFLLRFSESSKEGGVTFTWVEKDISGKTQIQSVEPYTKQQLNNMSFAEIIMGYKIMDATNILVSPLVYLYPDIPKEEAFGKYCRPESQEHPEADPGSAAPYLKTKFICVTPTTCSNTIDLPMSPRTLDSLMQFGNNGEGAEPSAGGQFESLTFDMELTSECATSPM

Row | IC50 [1] | IC50 [2] | IC50 [3] | inhibition [10] | Structure (SMILES) | IC50 [4] | inhibition [5] | inhibition [6] | Activity [7] | inhibition at 5 µM [8] | inhibition in vivo at 100 mg/kg [9] | Activity [11] | Activity [12] | inhibition in vivo at 10 mg/kg [13]
1 | 1370 nM | 4420 nM | 4 µM | – | O=C(Nc1ccc2c(c1)S(=O)(=O)C=C2)c1cc(Cl)ccc1OCCF | 9.53 µM | – | – | – | – | – | – | – | –
2 | 1070 nM | 2860 nM | 4.08 µM | – | CN1CCN(CCOc2ccc(Cl)cc2C(=O)Nc2ccc3c(c2)S(=O)(=O)C=C3)CC1 | 3.01 µM | – | – | – | – | – | – | – | –
3 | 1020 nM | 3290 nM | 2.56 µM | – | O=C(Nc1ccc2c(c1)S(=O)(=O)C=C2)c1cc(Cl)ccc1OCCN1CCNCC1 | 3.69 µM | – | – | – | – | – | – | – | –
4 | 40 nM | 1970 nM | 1.76 µM | Active | NCCCOc1ccc(Cl)cc1C(=O)Nc1ccc2c(c1)S(=O)(=O)C=C2 | 1.88 µM | Active | Active | Active | 51% | 46% | Non-toxic | Active | 67%
5 | 1370 nM | 5430 nM | 0.49 µM | – | O=C(Nc1ccc2c(c1)S(=O)(=O)C=C2)c1cc(Cl)ccc1OCCN1CCOCC1 | 6.95 µM | – | – | – | – | – | – | – | –
6 | 1050 nM | 3120 nM | 3.47 µM | – | NCCOc1ccc(Cl)cc1C(=O)Nc1ccc2c(c1)S(=O)(=O)C=C2 | 2.25 µM | – | – | – | – | – | – | – | –
7 | 1420 nM | 2510 nM | 3.74 µM | – | O=C(Nc1ccc2c(c1)S(=O)(=O)C=C2)c1cc(Cl)ccc1OCCN1CCCCC1 | 1.81 µM | – | – | – | – | – | – | – | –
8 | 1600 nM | 2850 nM | 4.21 µM | – | O=C(Nc1ccc2c(c1)S(=O)(=O)C=C2)c1cc(Cl)ccc1OC1CCNCC1 | 4.09 µM | – | – | – | – | – | – | – | –
9 | 1140 nM | 2690 nM | 3.5 µM | – | CN(C)CCOc1ccc(Cl)cc1C(=O)Nc1ccc2c(c1)S(=O)(=O)C=C2 | 3.38 µM | – | – | – | – | – | – | – | –
10 | 2050 nM | 3120 nM | 3.15 µM | – | CNCCOc1ccc(Cl)cc1C(=O)Nc1ccc2c(c1)S(=O)(=O)C=C2 | 3.09 µM | – | – | – | – | – | – | – | –
11 | 1040 nM | 2680 nM | 3.53 µM | – | CN1CCC(Oc2ccc(Cl)cc2C(=O)Nc2ccc3c(c2)S(=O)(=O)C=C3)CC1 | 1.36 µM | – | – | – | – | – | – | – | –
12 | 1320 nM | 2890 nM | 3.6 µM | Active | O=[N+]([O-])c1ccc2c(c1)S(=O)(=O)C=C2 | 3.77 µM | – | Active | – | 39% | – | – | Active | –
13 | – | > 10000 nM | > 10 µM | – | O=C(Nc1ccc2c(c1)S(=O)(=O)C=C2)c1cc(Cl)ccc1OCCBr | – | – | – | – | – | – | – | – | –
14 | 8460 nM | 7050 nM | 6.07 µM | – | COC1CS(=O)(=O)c2cc(NC(=O)c3cc(Cl)ccc3O)ccc21 (configuration not stated) | 8.39 µM | – | – | – | – | – | – | – | –
